An excerpt weighted towards active compounds, which were near 7.6% of everything screened.
D1 mod: D1 CRE-luciferase signal change, two-sided – cell-based, HEK293 D1, dopamine EC30, D1 allosteric modulator project, primary screen; dopamine EC30 potentiation; actives deviate in either direction; 58,000 tested, 5.9% active; B-score at 10 µM; D(1A) dopamine receptor (Homo sapiens), P21728;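 active means luminescence count or its row- and column-corrected plate score outside the 99.7% band of the plate's sample wells, on either side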
Target sequence (P21728 whole entry, looked up): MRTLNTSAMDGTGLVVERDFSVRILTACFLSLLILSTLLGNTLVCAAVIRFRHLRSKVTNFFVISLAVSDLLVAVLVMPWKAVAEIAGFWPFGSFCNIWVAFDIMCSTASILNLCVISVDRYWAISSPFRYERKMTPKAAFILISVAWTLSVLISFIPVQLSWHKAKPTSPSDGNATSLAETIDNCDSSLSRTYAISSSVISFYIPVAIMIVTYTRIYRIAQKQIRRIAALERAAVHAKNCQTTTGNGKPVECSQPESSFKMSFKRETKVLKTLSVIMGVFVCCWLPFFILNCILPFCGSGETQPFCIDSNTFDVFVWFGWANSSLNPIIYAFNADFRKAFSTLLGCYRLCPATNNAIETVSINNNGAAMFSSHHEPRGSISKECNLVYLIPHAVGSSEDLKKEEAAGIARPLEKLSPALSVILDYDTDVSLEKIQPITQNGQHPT
M1 ag: M1 muscarinic receptor agonists, primary screen, CHO-M1 cells, Fluo-4 calcium, agonist mode. Fluo-4 calcium fluorescence; hits give high values. B-score at 10 µM. Muscarinic acetylcholine receptor M1. 64,000 tested, 3% active;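 active means fluorescence rise, raw or as B-score row- and column-corrected plate score, outside the 99.7% band of its plate's samples, either direction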
M1 antag: antagonists of rat M1 muscarinic receptor. CHO-M1 cells, Fluo-4 calcium, ACh EC80 antagonist mode; hits give low values. B-score at 10 µM. 64,000 tested, 3.4% active;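 active means calcium fluorescence response, raw or row-and-column corrected B-score, differing from the plate sample mean either way at a set confidence level, mostly lower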
HEK293 NFkB inh: inhibitors of PMA/ionomycin-induced NF-kB reporter, primary screen, antigen receptor NF-kB inhibitor project, cell-based, HEK-293 luciferase reporter, luminescence; HEK-293 NF-kB luciferase reporter; inhibition, % at 3 µM; 62,000 tested, 0.21% active;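 active means inhibition above the mean of all tested compounds plus 3 SD, cut at about 40% in these data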;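 further: 0% = stimulated DMSO wells and 100% = 10 µM reference inhibitor 5653914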
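Reagent: PMA plus ionomycin mix as NF-kB-activating stimulus. Assay system: NF-kB luciferase reporter HEK-293 cells. Technique: luminescence from luciferase substrate reagent. Incubation: 1 h compound pre-incubation, 16 h PMA/ionomycin at 37 °C. Benchmarks: DMSO only as uninhibited control, 10 µM reference inhibitor as full inhibition. Repeats: tested once.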
Jurkat tox 60K: cytotoxicity toward Jurkat T cells, primary screen, cytotoxicity control, cell-based, Jurkat E6.1, 60K MLSMR library | Jurkat E6.1 viability, ATP luminescence, 48 h | inhibition, % at 4 µM | AID 463, 2006 | 56,000 tested, 1.2% active;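 active means inhibition above the mean inhibition of all tested compounds plus 3 SD, cut at about 28% in these data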
hDAT+cocaine: changed hDAT dopamine uptake under cocaine IC80, either direction, primary screen, cocaine antagonist project, cell-based, LLC-PK1 hDAT, [14C]-dopamine uptake, MLSMR; Sodium-dependent dopamine transporter (Homo sapiens), Q01959; B-score at 10 µM; 110,000 tested, 1.3% active; LLC-PK1 hDAT cells, [14C]-dopamine uptake with cocaine IC80; actives deviate in either direction;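 active means Z score or B-score, a plate-position-corrected score, falls beyond the plate's 99.7% confidence bounds, in either direction; inactive means both scores lie inside the 99.7% bounds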;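 further: scored against the spread of the other compound wells on the same plate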
Active calls of the source: *; . = no result shown.

SMILES | D1 mod | M1 ag | M1 antag | HEK293 NFkB inh | Jurkat tox 60K | hDAT+cocaine
CN(c1ccc(C(=O)N2CCN(Cc3ccc4c(c3)OCO4)CC2)cc1)S(=O)(=O)c1ccccc1 | . | . | . | . | . | 3.5*
Cc1ccc(C(C(=O)NC(C)(C)C)N(CC2CCCO2)C(=O)Cn2nnc(-c3ccc(C)o3)n2)cc1 (stereo not drawn) | -4.2* | -1.4 | 0.0025 | 6 | 4 | -0.43
CCOC(=O)N1CCC2(CC1)C(C#N)=C(N)Oc1n[nH]c(CSc3ccc(C)cc3)c12 | -4.6* | -0.14 | -1.4 | 17 | 5 | 0.15
Clc1ccc(-c2nnc(N3CCCC3)nn2)cc1 | -2.5* | -0.027 | -0.4 | -24 | . | 0.19
COC1=C(N)C(=O)c2nc(-c3nc(C(=O)O)c(C)c(-c4ccc(OC)c(OC)c4O)c3N)ccc2C1=O | . | . | . | . | . | -4.1*
CCOc1ccccc1NC(=O)CN(c1ccc(OC)cc1)S(=O)(=O)c1c(C)noc1C | . | 0.48 | -0.035 | 36 | 93* | 0.25
O=C(NCc1ccco1)c1cnn2c(C(F)(F)F)cc(-c3ccccc3)nc12 | 2 | -0.15 | 0.012 | 8 | 5 | -0.85
C[C@@H](O)[C@@H]1NC(=O)c2cc([N+](=O)[O-])cc(I)c2NCC[C@@H](C(N)=O)NC(=O)CNC1=O | . | . | . | . | . | 0.11
CCN1CCN(C(=S)NCCc2ccccc2)CC1 | . | . | . | . | . | -0.19
CCCn1c(=O)c2ccccc2n2c(SCC(=O)c3cc(C)n(CCOC)c3C)nnc12 | 2.2* | -0.61 | -0.16 | -1 | -5 | .
CN(Cc1cccc(F)c1)C(=O)c1ccc(S(=O)(=O)C(F)F)cc1 | 0.55 | -0.25 | 1.1 | 18 | 3 | -1
O=C(O)CC1C(=O)NCCN1Cc1ccc(F)c(F)c1 (stereo not drawn) | -0.52 | -0.27 | 1.4* | 6 | -10 | 0.042
CCOc1ccc2nc(SCC(=O)c3cccs3)sc2c1 | 1 | 0.043 | 1.2 | -21 | -1 | 0.084
O=C(c1ccco1)N1CCN(CC(O)COc2ccc3oc4ccccc4c3c2)CC1 (stereo not drawn) | -0.021 | 2.1 | -2.2 | 2 | 4 | 2.6*
CC(=O)NC1=NC(=O)/C(=C/N2CCOCC2)S1 | -0.93 | 0.19 | -1 | 11 | -1 | -0.54
COC(=O)CCC(=O)OC1(C)C(=O)C=C2C=C(C3CC3)N(Cc3ccccc3)C=C2C1=O (stereo not drawn) | . | . | . | . | . | -2.3*
COC(=O)c1c(NC(=O)CSc2nnnn2-c2ccccc2)sc2c1CCC(C(C)(C)C)C2 (stereo not drawn) | . | . | . | . | . | -0.7
CC(C)(C)c1cc(NS(=O)(=O)c2ccc3c(c2)OCCO3)on1 | -1.3 | -0.014 | 0.018 | 23 | -4 | -0.23
Cc1ccc(C2/C(=C(\O)c3cnn(-c4ccccc4)c3C)C(=O)C(=O)N2CCN(C)C)o1 (stereo not drawn) | -0.49 | 0.95 | -0.0049 | . | . | -2.4*
O=C(NCCCc1ccccc1)c1cnc2n(c1=O)CCS2 | -0.036 | -0.77 | 0.25 | -15 | -2 | 0.28
Cc1sc2nc(SCC(=O)c3cc(C)n(CC4CCCO4)c3C)n(C(C)C)c(=O)c2c1C (stereo not drawn) | -2.3* | 0.3 | -1.4 | 12 | 2 | 2
C=C1CCN([C@H](C(=O)NCc2ccco2)C(C)C)S(=O)(=O)c2ccccc21 | . | . | . | . | . | 0.96
CC(C)CN(C(=O)CSc1nnc2c(Cl)cc(C(F)(F)F)cn12)C1CCS(=O)(=O)C1 (stereo not drawn) | . | -0.42 | 0.028 | 14 | -2 | -1.2
COC(=O)c1ccc2c(c1)N(C)CCS2 | -0.2 | 1.7 | 1.1 | 7 | -14 | 0.52
COc1ccc(CCNC(=O)c2ccc(CNc3c(N4CCOCC4)c(=O)c3=O)cc2)cc1OC | 0.82 | -0.44 | -1 | 4 | -5 | -0.37
SMILES | D1 mod | M1 ag | M1 antag | HEK293 NFkB inh | Jurkat tox 60K | hDAT+cocaine
COc1ccc(OC)c(S(=O)(=O)N2CCCCCC2)c1 | 0.44 | -1.1 | 0.26 | 8 | -3 | -2.4*
CCOC(=O)c1ccc2ncc(C(=O)OCC)c(NCCN(C)C)c2c1 | 2.9* | 0.087 | -1 | -2 | 0 | 0.42
CC1CCCC(C(=O)O)N1C(=O)CCSC(=O)c1ccccc1 (stereo not drawn) | 0.32 | 0.44 | 0.45 | 17 | 1 | -1.9
O=C1C=C(c2ccc(Cl)cc2)OC2(CCCC2)O1 | . | . | . | . | . | -2.6*
Cc1ccc(SCc2ccc(C(=O)Nc3cccc([N+](=O)[O-])c3C)cc2)cc1 | . | . | . | . | . | -0.06
CN(C)[C@@H](CO)c1nnc([C@H](CCC(=O)O)NC(=O)C2CCNCC2)o1 | . | . | . | . | . | -0.84
O=C(c1ccc(CS(=O)(=O)c2cccc(C(F)(F)F)c2)o1)N1CCN(c2ccccn2)CC1 | -0.0051 | 0.78 | -0.51 | 13 | 8 | -0.33
Cc1cc2ncn(C(=O)c3c(-c4ccccc4)noc3C)c2cc1C | 0.45 | 0.19 | -0.49 | 6 | 0 | -2.3*
Cc1ccc(C2C=C(c3ccccc3)Nc3ncnn32)cc1 (stereo not drawn) | . | . | . | . | . | 0.59
CCC1Oc2ccc(C)cc2N(CC(=O)N(Cc2cccnc2)Cc2ccc(C)o2)C1=O (stereo not drawn) | -0.053 | 4.4* | -1.5 | 10 | 5 | 1.5
CCOc1cc(NS(C)(=O)=O)c(OCC)cc1NC(=O)c1cccs1 | 0.64 | -0.74 | -0.55 | 1 | -5 | -1.1
COc1ccc(OCC(=O)Nc2sc3c(c2C(=O)NCC2CCCO2)CCC3)cc1 (stereo not drawn) | . | . | . | . | . | -0.5
O=C(CN1C2=NCCCN2c2ccccc21)c1ccc2c(c1)OCO2 | -0.29 | 0.32 | -1.8 | 13 | -1 | 1.1
CC(C)N=C(NC#N)SCc1ccccc1F | 2.4 | -0.44 | 1 | 8 | -8 | -8.5*
COCCOC(=O)c1[nH]c2c(c1C)C(=O)CC(c1ccc(F)cc1)C2 (stereo not drawn) | . | -0.1 | 0.087 | 8 | 75* | -0.16
CC(Nc1nc(-c2ccc(F)cc2)cs1)c1nc2cc(Cl)c(Cl)cc2n1CCCO (stereo not drawn) | . | . | . | . | . | -0.42
c1csc(-c2ncc3ccccn23)c1 | -3.8* | -0.55 | 0.1 | 4 | -8 | 0.98
N#Cc1c(N)oc(-c2ccco2)c1-c1ccco1 | 19* | 0.82 | 1.5 | 7 | -2 | -0.11
CN1CCc2c(sc3c2C(=O)NC(c2cccs2)N3)C1 (stereo not drawn) | -1.4 | -0.75 | -0.45 | -14 | -7 | -0.27
O=C1OCCC1Sc1nnc(-c2ccc3c(c2)OCO3)n1-c1ccccc1 (stereo not drawn) | -3.8* | 0.025 | 0.86 | 3 | 6 | 0.53
O=C(CC(c1ccccc1)c1ccccc1O)NCCN1CCOCC1 (stereo not drawn) | 0.025 | -0.034 | -0.63 | 18 | . | -7.8*
COc1ccc(-c2cc(C(F)(F)F)nc(SCC(=O)Nc3cc(C)on3)n2)cc1OC | 24* | -1.8 | 1.4 | 6 | 0 | -0.34
Cc1cccc(NC(=O)CCSc2nc(C)cc(C)n2)c1 | . | . | . | . | . | -0.56
Cc1ccc(C)c(SCC(=O)Nc2nnc(-c3ccccc3)o2)c1 | 0.34 | 17* | 0.0013 | 15 | 5 | -0.00087
C=CCn1c(=O)c2ccccc2n2c(SCc3cc(=O)n4ccsc4n3)nnc12 | -0.013 | -0.44 | 1.2 | 21 | 3 | 2.8*
